# From PubChem BioAssay
# An excerpt weighted towards active compounds, which were near 0.88% of everything screened.
# CCR6 antagonist: antagonists of human CCR6 receptor | P51684 | CHO-K1 CCR6 PathHunter beta-arrestin, luminescence, CCL20-stimulated | inhibition, % at 20 µM | AID 493098 | actives 0.49% (n = 340,000);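 active = compounds whose inhibition of the agonist-driven luminescence signal at 20 µM reaches about 50%, limit read from the data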;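 also: cells stimulated with CCL20 at 14 nM final; plate controls were DMSO with CCL20 for no effect and DMSO without agonist for full effect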
# CXCR6 block: blocks human CXCR6 beta-arrestin recruitment. CHO-K1 PathHunter CXCR6 beta-arrestin, luminescence. AID 602244. inhibition, % at 20 µM. O00574. actives 0.36% (n = 360,000); in the data active = inhibition above about 34%, passing the limit was not always enough;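 also: antagonist mode with CXCL16 agonist at 10 nM final; 0% = 10 nM CXCL16 with DMSO and 100% = unstimulated wells without agonist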
# Target sequence (O00574 whole entry, looked up): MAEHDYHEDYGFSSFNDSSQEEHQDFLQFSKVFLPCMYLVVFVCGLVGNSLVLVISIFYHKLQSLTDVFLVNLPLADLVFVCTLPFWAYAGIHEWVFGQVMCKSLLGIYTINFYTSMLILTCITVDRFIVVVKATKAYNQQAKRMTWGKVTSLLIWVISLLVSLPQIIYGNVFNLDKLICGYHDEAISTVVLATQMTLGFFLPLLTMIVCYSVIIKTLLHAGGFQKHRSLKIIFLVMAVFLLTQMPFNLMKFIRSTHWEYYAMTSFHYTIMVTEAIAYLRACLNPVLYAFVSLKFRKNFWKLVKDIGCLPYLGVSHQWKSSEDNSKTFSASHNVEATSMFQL
# PKA-R1A activ: activates the PKA-R1A holoenzyme complex; P00514+P68181; PKA-R1A dissociation, Cy5-IP20 fluorescence polarization; scaled: DMSO 0%, 113 µM cGMP 100%; activation, % at 11.4 µM; actives 0.083% (n = 340,000); AID 504707;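 active = percent activation above the mean of all tested compounds plus 3 SD, cut at about 19% in these data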;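 also: higher means more PKAc released from R1A so a rise in polarization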
# PKA-R2B activ: activates the human PKA-R2B holoenzyme complex | actives 0.079% (n = 340,000) | PKA-R2B holoenzyme dissociation, Cy5-IP20 fluorescence polarization; R2B truncated from residue 108, S112A mutant; 0% DMSO only, 100% 113 µM cGMP | activation, % at 11.4 µM | P22694+P31323;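 active = activation above a cutoff set at the mean over all compounds plus 3 SD, cut at about 18% in these data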;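 also: higher means more holoenzyme dissociation and a rise in polarization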
# APJ ag: APJ receptor agonism | P35414 | CHO-K1 APJ PathHunter beta-arrestin, luminescence; 0% DMSO wells, 100% apelin | activation, % at 20 µM | actives 0.11% (n = 330,000) | AID 2520;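 active = activation more than six SD over the plate average, tested at 20 µM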;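 also: 0% = DMSO alone and 100% = apelin-13 at 10 nM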
#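 system = engineered CHO-K1 APJ arrestin reporter cells | input = 1000 cells per well | timing = overnight seeding, 90 min compound at 25 °C, 1 h detection | measured by = enzyme-fragment complementation luminescence | read-out = beta-arrestin recruitment to APJ as agonist activity, luminescent signal | control set = negative DMSO alone, positive Apelin-13 at 10 nM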
# APJ antagonist: antagonists of human APJ apelin receptor; actives 0.32% (n = 330,000); AID 2521; inhibition, % at 20 µM; P35414; CHO-K1 APJ beta-arrestin complementation, luminescence;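 active = inhibition above about 40% at 20 µM, limit read from the data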;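 also: cells challenged with 10 nM apelin-13 agonist together with compound; plate controls were apelin-13 plus DMSO wells for no effect and DMSO wells lacking apelin-13 for full effect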
# APJ antag confirm: APJ receptor antagonism confirmation | shares compounds with APJ antagonist | APJ beta-arrestin recruitment, luminescence, antagonist mode | inhibition, % at 20 µM | actives 66% (n = 950); in the data active = inhibition above about 50%
# Numbers without * were called inactive; nt = no result given.
SMILES,CCR6 antagonist,CXCR6 block,PKA-R1A activ,PKA-R2B activ,APJ ag,APJ antagonist,APJ antag confirm
O=C(CCCC(=O)OCC(=O)c1ccc(Cl)cc1Cl)Nc1cc(C(F)(F)F)ccc1Cl,72*,15,-14,-18,-10,43*,55*
O=C(NCC(=O)N(Cc1ccccc1)C(C(=O)NCC1CCCO1)c1ccccc1)c1ccco1 (stereo not given),-5,5,13,8,1,-12,nt
CCOC(=O)Cn1c(=O)oc2cc(S(=O)(=O)N(C)Cc3ccccc3)ccc21,1,-7,-11,2,1,11,nt
CC(C)(C)N(Cc1ccccc1)C(=O)c1cc2ccccc2o1,21,2,4,-4,-2,45*,23
COCCNC(=O)C1(C)CCN(Cc2cccc(Oc3ccccc3)c2)C1 (stereo not given),nt,5,nt,nt,nt,nt,nt
Cc1cc(C)c(C)c(/C=C(/C#N)C(N)=S)c1C,29,13,3,-7,-8,42*,36
COc1cccc(NC(=O)CSc2nnc(-c3cc(C)[nH]n3)n2N)c1,5,-9,-12,-9,-2,42*,1
CC(C)(C)c1ccc(S(=O)(=O)NC(=O)C2(C)CCN2C(=O)Cc2ccc(-c3ccccc3)cc2)cc1 (stereo not given),nt,1,nt,nt,nt,nt,nt
O=S(=O)(O)c1cccc(N=Nc2c(O)ccc3ccccc23)c1,43,28,-10,-5,-5,49*,58*
CCc1ccc(C(=O)NNc2ccc(Cl)cc2)cc1,19,7,1,5,-11,51*,60*
Cc1nnc(NC(=O)CSc2nccn2Cc2ccccc2)s1,9,-4,-3,-7,-4,2,nt
COc1ccc(CN2C(=NC(=O)CCC3CCCC3)SC3CS(=O)(=O)CC32)cc1 (stereo not given),-6,-6,1,-8,-1,-18,nt
COc1ccc(S(=O)(=O)NNc2nc(C)cc(C)n2)cc1[N+](=O)[O-],32,22,5,-1,-29,62*,114*
CNS(=O)(=O)c1cccc(C(=O)OCC(=O)c2cc3ccccc3o2)c1,73*,43*,-12,-15,-11,81*,69*
CC1(C)Oc2ccc3ccc(=O)oc3c2/C(=C/NNC(N)=O)C1=O,71*,35,4,-1,-10,50*,62*
CCOc1ccc(N=C2NC(=O)S/C2=C\c2ccc(N(C)C)cc2)cc1,44,12,-12,0,-5,43*,61*
Cc1ccc(NC(=O)c2nnn(CC(=O)Nc3ccc4c(c3)OCO4)c2N)cc1C,9,3,-6,1,8,6,nt
CC(C(=O)OCC(=O)c1cccc([N+](=O)[O-])c1)N1C(=O)C2C3CCC(C3)C2C1=O (stereo not given),55*,-1,-11,-11,-9,58*,53*
CCOC(=O)CS(=O)(=O)c1ccc(O)cc1,-9,-1,-5,-4,-2,-3,nt
Cc1ncc(CO)c(/C=N/Nc2ccc(C(F)(F)F)cn2)c1O,69*,48*,-21,-8,-12,63*,89*
Cc1ccc(NC(=O)CCNS(=O)(=O)c2ccc3c(c2)CCC(=O)N3)c(Br)c1,4,-1,-6,-6,-2,41*,-8
Cc1[nH]n(C(N)=S)c(=O)c1N=Nc1ccc([N+](=O)[O-])cc1Cl,60*,42*,-1,-3,-6,51*,80*
O=C(NC(=S)Nc1ccccc1[N+](=O)[O-])c1ccco1,22,13,-16,-10,-4,12,nt
COc1cccc(C(O)c2ncc(-c3ccccc3Cl)[nH]2)c1 (stereo not given),nt,2,nt,nt,nt,nt,nt
CCOC(=O)Cc1c(C)nc2c(C#N)c[nH]n2c1=O,17,7,-3,5,-3,-5,nt
SMILES,CCR6 antagonist,CXCR6 block,PKA-R1A activ,PKA-R2B activ,APJ ag,APJ antagonist,APJ antag confirm
COc1ccc(N=C2C(=O)N3c4c(cccc42)C(C)=CC3(C)C)cc1,50*,30,-7,-4,-3,46*,89*
COc1cc(/C=C(\C#N)c2nc3ccc(C)cc3[nH]2)c([N+](=O)[O-])cc1OC,-17,4,-9,-3,9,-4,nt
CC(=O)N1CCN(S(=O)(=O)c2cccc(C(=O)N3CCN(S(=O)(=O)c4c(C)c(C)cc(C)c4C)CC3)c2)CC1,nt,4,-1,-12,nt,nt,nt
CCC(C)(C)C(=O)Nc1cc([N+](=O)[O-])ccc1Cl,-16,-3,-1,-10,-2,-30,nt
CCCCNC(=S)NNC(=O)CCn1nc(C)c(Br)c1C,41,28,-9,-11,-15,64*,125*
Cc1ccc(C(=O)N/C(=C\c2ccc(-c3ccc([N+](=O)[O-])cc3)o2)C(=O)NC2CCS(=O)(=O)C2)cc1 (stereo not given),23,3,-3,-1,3,4,nt
CCOc1ccc2nc(N=NC3=C(O)CC(C)(C)CC3=O)sc2c1,34,30,-2,-8,-6,41*,51*
CN(C)CCCNC(=O)c1ccc(-c2nc(-c3ccc(Cl)cc3)cs2)cc1,82*,14,0,-1,0,52*,94*
COc1ccc(-c2ccc(C(=O)N3CCOCC3)c3occc23)c(C)c1,nt,-14,nt,nt,nt,nt,nt
O=C(COc1ccccc1)OCC(=O)c1ccc(S(=O)(=O)N2CCCCC2)cc1,68*,42*,1,-6,-7,85*,116*
Cc1occc1C(=O)NNC(=S)Nc1cccc([N+](=O)[O-])c1,32,4,-5,7,-5,45*,47
COc1ncc(-c2ccc(N3C(c4ccc([N+](=O)[O-])cc4)=Cc4ccccc4C3CC(C)=O)cc2)cn1 (stereo not given),nt,0,nt,nt,nt,nt,nt
CCN1/C(=C2/SC(=S)NC2=O)Sc2ccccc21,4,2,-5,-2,-6,10,nt
O=C(c1ccc(OCC2CCCO2)cc1)N1CCc2ccccc2C1 (stereo not given),-8,0,-10,-4,0,-10,nt
Oc1ccc2ccccc2c1N=Nc1ccccn1,63*,41*,-9,0,-13,75*,97*
